Type in all cases: cell-based
In assay [1] the target is T1, Protein cereblon/von Hippel-Lindau disease tumor suppressor (Homo sapiens, UniProt P40337+Q96SW2). Description: Protac activity at VHL/CRBN in human HeLa cells assessed as pVHL19 protein abundance at 1 uM after 4 hrs by Western blot analysis relative to DMSO. In outline: (§1)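 HeLa cells seeded overnight, then exposed to 1 µM compound (0.1% v/v DMSO final) over a time course. Cells were DPBS-washed and RIPA-lysed with protease inhibitors and benzonase; equal protein was loaded. Immunoblots for CRBN and VHL isoforms were quantified against β-tubulin and reported relative to the averaged 0.1% DMSO vehicle.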
Background: A western blot detects proteins with antibodies after separation by electrophoresis.

Assay [2] has as its target T1, Protein cereblon/von Hippel-Lindau disease tumor suppressor. Description: Protac activity at VHL/CRBN in human HeLa cells assessed as pVHL19 protein abundance at 1 uM after 24 hrs by Western blot analysis relative to DMSO. A digest of the protocol: as §1
For assay [3] the target is unchanged. Description: Protac activity at VHL/CRBN in human HeLa cells assessed as pVHL19 protein abundance after 4 hrs by Western blot analysis relative to DMSO. In outline: (§2)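 HeLa cells (5 × 10⁵, DMEM + 10% FBS, 37 °C, 5% CO₂, ≤30 passages) seeded overnight, then treated 4 h with compound at single or graded concentrations (0.1% v/v DMSO final). RIPA lysates equalised by Bradford; SDS-PAGE and anti-CRBN/anti-VHL immunoblots; bands normalised to β-tubulin and expressed as % of mean DMSO vehicle. DC₅₀ from fit of band intensity versus log[concentration].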

Assay [4] shares this target. Description: Protac activity at VHL/CRBN in HEK293 cells assessed as pVHL30 protein abundance at 1 uM after 4 hrs by Western blot analysis relative to DMSO. In outline: (§3)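 HEK293 cells (DMEM, 10% FBS, penicillin/streptomycin, L-glutamine; 37 °C, 5% CO2; ≤30 passages) seeded at 1 × 10⁶ per well overnight, then treated with compound at 0.1% v/v final DMSO. Cells were lysed in RIPA with protease inhibitors and benzonase, then clarified. Equal Bradford-quantified protein was immunoblotted for CRBN/VHL. Bands were normalised to β-tubulin and expressed as % of mean 0.1% DMSO vehicle.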

For assay [5] the target is unchanged. Kind of assay: Protac activity at VHL/CRBN in human HeLa cells assessed as pVHL30 protein abundance at 10 nM after 4 hrs by Western blot analysis relative to DMSO. In outline:
as §2

The target is the same in assay [6]. Description: Protac activity at VHL/CRBN in HEK293 cells assessed as pVHL19 protein abundance after 4 hrs by Western blot analysis relative to DMSO. In outline: as §3
Assay [7] shares this target. Description: Protac activity at VHL/CRBN in human HeLa cells assessed as CRBN protein abundance at 1 uM after 4 hrs by Western blot analysis relative to DMSO. A digest of the protocol: as §1
Assay [8] shares this target. Description: Protac activity at VHL/CRBN in HEK293 cells assessed as pVHL30 protein abundance after 4 hrs by Western blot analysis relative to DMSO. In outline: as §3
For assay [9] the target is unchanged. Kind of assay: Protac activity at VHL/CRBN in human HeLa cells assessed as induction of VHL degradation at 1 uM after 4 hrs by Western blot analysis. A digest of the protocol:
as §2

Assay [10] shares this target. Kind of assay: Protac activity at VHL/CRBN in human HeLa cells assessed as CRBN protein abundance after 4 hrs by Western blot analysis relative to DMSO. A digest of the protocol:
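HeLa cells (DMEM, 10% FBS, penicillin/streptomycin, L-glutamine; 37 °C, 5% CO2) seeded at 5 × 10⁵ per well overnight, then treated in 0.1% v/v final DMSO. Cells were lysed in RIPA with protease inhibitors and benzonase, and equal protein was run on SDS-PAGE/nitrocellulose blots probed with anti-CRBN. Bands were normalised to β-tubulin and expressed relative to mean 0.1% DMSO vehicle.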

The target is the same in assay [11]. Description: Protac activity at VHL/CRBN in human HeLa cells assessed as pVHL30 protein abundance after 4 hrs by Western blot analysis relative to DMSO. In outline: as §2
Assay [12] shares this target. Description: Protac activity at VHL/CRBN in HEK293 cells assessed as CRBN protein abundance at 1 uM after 4 hrs by Western blot analysis relative to DMSO. In outline: as §3
Assay [13] has the same target. Description: Protac activity at VHL/CRBN in human HeLa cells assessed as pVHL30 protein abundance at 1 uM after 4 hrs by Western blot analysis relative to DMSO. A digest of the protocol:
as §1

Assay [14] has the same target. Kind of assay: Protac activity at VHL/CRBN in human HeLa cells assessed as pVHL30 protein abundance at 1 uM after 24 hrs by Western blot analysis relative to DMSO. A digest of the protocol: as §1
For assay [15] the target is unchanged. Kind of assay: Protac activity at VHL/CRBN in HEK293 cells assessed as pVHL19 protein abundance at 1 uM after 4 hrs by Western blot analysis relative to DMSO. In outline:
as §3

Assay [16] has the same target. Description: Protac activity at VHL/CRBN in HEK293 cells assessed as pVHL30 protein abundance at 1 uM after 24 hrs by Western blot analysis relative to DMSO. A digest of the protocol: as §3
For assay [17] the target is unchanged. Description: Protac activity at VHL/CRBN in human HeLa cells assessed as CRBN protein abundance at 1 uM after 24 hrs by Western blot analysis relative to DMSO. A digest of the protocol:
as §1

For assay [18] the target is unchanged. Description: Protac activity at VHL/CRBN in HEK293 cells assessed as CRBN protein abundance after 4 hrs by Western blot analysis relative to DMSO. A digest of the protocol: as §3
Assay [19] shares this target. Kind of assay: Protac activity at VHL/CRBN in human HeLa cells assessed as CRBN protein abundance at 10 nM after 4 hrs by Western blot analysis relative to DMSO. In outline: as §2
Assay [20] shares this target. Kind of assay: Protac activity at VHL/CRBN in HEK293 cells assessed as CRBN protein abundance at 1 uM after 24 hrs by Western blot analysis relative to DMSO. A digest of the protocol:
as §3

Assay [21] has the same target. Kind of assay: Protac activity at VHL/CRBN in human HeLa cells assessed as pVHL19 protein abundance at 10 nM after 4 hrs by Western blot analysis relative to DMSO. In outline:
as §2

Assay [22] has the same target. Description: Protac activity at VHL/CRBN in HEK293 cells assessed as pVHL19 protein abundance at 1 uM after 24 hrs by Western blot analysis relative to DMSO. A digest of the protocol:
as §3

Calls of active or inactive are those of the source. The calls are words filed in the database; no cut-off is given here.

T1 sequence (P40337 whole entry, looked up, canonical isoform): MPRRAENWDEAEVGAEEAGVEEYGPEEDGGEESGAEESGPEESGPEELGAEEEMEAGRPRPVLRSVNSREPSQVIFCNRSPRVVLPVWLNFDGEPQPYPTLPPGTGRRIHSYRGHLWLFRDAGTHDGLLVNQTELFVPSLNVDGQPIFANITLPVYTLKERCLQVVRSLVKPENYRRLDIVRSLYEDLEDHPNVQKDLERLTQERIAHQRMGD
T1 sequence (Q96SW2 whole entry, looked up, canonical isoform): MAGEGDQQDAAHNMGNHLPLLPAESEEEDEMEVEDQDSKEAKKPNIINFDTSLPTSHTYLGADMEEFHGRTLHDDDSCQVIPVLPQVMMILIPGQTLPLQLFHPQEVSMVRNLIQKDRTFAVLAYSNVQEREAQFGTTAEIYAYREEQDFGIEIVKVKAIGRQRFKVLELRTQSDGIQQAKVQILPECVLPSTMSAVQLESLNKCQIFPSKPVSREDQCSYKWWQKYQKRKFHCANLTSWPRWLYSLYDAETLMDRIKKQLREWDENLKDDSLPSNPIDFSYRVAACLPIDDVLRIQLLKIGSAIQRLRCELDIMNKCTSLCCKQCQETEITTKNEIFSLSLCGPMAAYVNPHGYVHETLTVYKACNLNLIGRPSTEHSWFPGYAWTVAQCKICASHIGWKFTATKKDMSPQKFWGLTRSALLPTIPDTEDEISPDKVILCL

For the molecule `Cc1ncsc1-c1ccc(CNC(=O)[C@@H]2C[C@@H](O)CN2C(=O)[C@@H](NC(=O)COCCOCCOCCOCCOCCOCC(=O)N[C@H](C(=O)N2C[C@H](O)C[C@H]2C(=O)NCc2ccc(-c3scnc3C)cc2)C(C)(C)C)C(C)C)cc1`, the Activity in assay [1] worked out at 97%; in [2], 122%; in [3], 100%; in assay [4] it was 1%; in assay [5], 0%; in assay [6] it was 95%. Besides, the Activity in assay [7] came to 103%; in assay [8], 6%; in assay [10] it was 99%; in assay [11], 0%; in assay [12], 102%; in assay [13] it was 1%. In addition, the Activity came out at 11% in [14]; 95% in assay [15]; 3% in assay [16]; 118% in assay [17]; 100% in assay [18]; 87% in assay [19]. The Activity was 109% in assay [20], 97% in assay [21] and 99% in assay [22]. Also, the outcome in [9] was inactive.
In the case of `O=C1CCC(N2C(=O)c3cccc(NCCOCCOCCNc4cccc5c4C(=O)N(C4CCC(=O)NC4=O)C5=O)c3C2=O)C(=O)N1` (centres undefined), the Activity in assay [1] came out at 100%; in [2], 107%; in assay [3], 104%; in assay [4], 99%; in [5], 95%; in assay [6], 94%. Also, the Activity in assay [7] is 34%; in assay [8], 95%; in assay [10] it was 40%; in [11], 109%; in [12] it was 37%; in assay [13], 87%. For the same molecule, the Activity in assay [14] is 102%; in assay [15] it was 97%; in assay [16], 96%; in assay [17], 29%; in [18], 52%; in assay [19], 38%. The results for the Activity in assay [20], in assay [21] and in assay [22] were 25%, 95% and 99%, respectively. Further, the outcome in assay [9] was inactive.

Source of the values: ChEMBL document CHEMBL4665633, “Cereblon versus VHL: Hijacking E3 ligases against each other using PROTACs” (Bioorg Med Chem, 2019).
